# “And” between values parts separate entries of the source, which are not always exact repeats. Equal entries are not always repeated.
# Tests used:
# Mus musculus [1] = test: Tested in vivo for the effective dose administered orally in mouse hypothermia assay; assay type: functional; conditions: po
# Outline: (§1)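 Charles River CF-1 mice (18-22 g, 4 per dose), housed individually 20 min before testing. Rectal temperature taken before dosing and 20 min after (sc 0.1 mL; oral 0.2 mL by gavage needle). A drop of ≥2 °F counted as positive. Doses started at 30 mg/kg and fell by half-log until 0/4 responded.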
# Mus musculus [2] = test: In vivo effective dose administered subcutaneously in mouse hypothermia assay.; assay type: functional; conditions: sc; outline: as §1
# Mus musculus [3] = test: Behavioral time in mouse face to face assay at 36 umol/kg administered subcutaneously; assay type: functional
# Outline: (§2)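 Male CF-1 mice (Charles River, 19-29 g), 8 pairs per dose, dosed sc, ip or orally in 0.25% methylcellulose or 0.1% citric acid; 30 min absorption housed with familiar partner. Pairs from different home cages placed in small litter-floored cage; face-to-face interaction duration scored visually for 3 min. Wilcoxon rank sum (two-tailed) vs daily control, p < 0.05.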
# Mus musculus [4] = test: Behavioral time in mouse face to face assay at 0.4 umol/kg administered subcutaneously; assay type: functional; outline: as §2
# Mus musculus [5] = test: Behavioral time in mouse face to face assay at 3.6 umol/kg administered subcutaneously; assay type: functional; outline: as §2
# Mus musculus [6] = test: Behavioral time in mouse face to face assay at 0 umol/kg administered subcutaneously; assay type: functional; outline: as §2
# Rattus norvegicus [7] = test: Effect on the synthesis rate of dopamine (DOPA) accumulation at the dose of 3.6 umol/kg in the rat ventral limbic brain region; assay type: functional, Limbic system
# Outline: (§3)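 Male Sprague-Dawley rats dosed sc with drug or vehicle at time zero. NSD 1015 (100 mg/kg ip) given 15 min later to block aromatic decarboxylase. Brain DOPA and 5-HTP measured by electrochemical detection with peak integration. Expressed as percent change from NSD 1015 plus saline controls. Control and test groups N = 6 each, compared by unpaired t test.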
# Rattus norvegicus [8] = test: Effect on the synthesis rate of 5 HTP accumulation at the dose of 3.6 umol/kg in the rat ventral limbic brain region; assay type: functional, Limbic system; outline: as §3
# Felis catus [9] = species on record: Felis catus; test: Maximum decrease observed; assay type: functional; parameters: unit not given here
# Felis catus [10] = test: Maximum decrease on arterial blood pressure at 1 mg/kg; assay type: functional
# Outline: (§4)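 Adult cats (2.5-4.0 kg) anesthetized with ketamine 11 mg/kg im, then chloralose 80 mg/kg iv. Femoral artery cannulated for blood pressure, femoral vein for drug. Ventilated, paralyzed with gallamine 4 mg/kg iv, rectal temperature held at 37-38 °C. Cumulative iv doses given at 20-min intervals. Maximum decrease reported following a 1 mg/kg iv dose.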
# Felis catus [11] = test: Dose on arterial blood pressure (BP) in anesthetized cat; assay type: functional; outline: as §4
# Felis catus [12] = species on record: Felis catus; test: Dose at which the SND has been reduced to 50% of the pretreatment value; assay type: functional
# Outline: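 Adult cats (2.5-4.0 kg), ketamine 11 mg/kg im then chloralose 80 mg/kg iv, ventilated, gallamine-paralyzed, rectal temperature 37-38 °C. Sympathetic nerve discharge quantified by cumulative integration. Cumulative iv doses were given at 20-min intervals. Value is the dose reducing discharge to 50% of pretreatment.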
# Mus musculus [13] = test: Behavioral time in mouse face to face assay at 34 umol/kg administered subcutaneously; assay type: functional; outline: as §2
# Mus musculus [14] = test: Behavioral time in mouse face to face assay at 0.3 umol/kg administered subcutaneously; assay type: functional; outline: as §2
# Mus musculus [15] = test: Behavioral time in mouse isolation-induced aggression assay at 34 umol/kg administered intraperitoneally; assay type: functional
# Outline: (§5)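 Male CF-1 mice. Residents were isolated singly for at least 1 month; group-housed intruders were kept 4-6/cage. Mice weighed 28-30 g at first test. Residents got drug ip or orally in 0.25% methylcellulose or 0.1% citric acid 30 min before an untreated intruder was introduced. Latency to fighting was recorded, capped at 600 s. Dosing was blind, 6/group (vehicle n = 12), Wilcoxon rank sum.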
# Mus musculus [16] = test: Behavioral time in mouse face to face assay at 3.4 umol/kg administered subcutaneously; assay type: functional; outline: as §2
# Mus musculus [17] = test: Behavioral time in mouse isolation-induced aggression assay at 10 umol/kg administered intraperitoneally; assay type: functional; outline: as §5
# Mus musculus [18] = test: Behavioral time in mouse isolation-induced aggression assay at 3.4 umol/kg administered intraperitoneally; assay type: functional; outline: as §5
# Mus musculus [19] = test: Tested in vivo for the maximum temperature decrease in mouse hypothermia assay.; assay type: functional
# Outline: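 CF-1 mice (18-22 g, 4 per dose), dosed sc or orally. Rectal temperature measured before dosing and 20 min after. The mean maximum temperature drop (°F) at 20 min after any dose is recorded as an efficacy index.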
# Rattus norvegicus [20] = test: Effect on the synthesis rate of dopamine (DOPA) accumulation at the dose of 3.4 umol/kg in the rat ventral limbic brain region; assay type: functional, Limbic system; outline: as §3
# Rattus norvegicus [21] = test: Effect on the synthesis rate of 5 HTP accumulation at the dose of 3.4 umol/kg in the rat ventral limbic brain region; assay type: functional, Limbic system; outline: as §3
# Rattus norvegicus [22] = test: Effect on the synthesis rate of dopamine (DOPA) accumulation at the dose of 100 umol/kg in the rat ventral limbic brain region; assay type: functional, Limbic system; outline: as §3
# Rattus norvegicus [23] = test: Effect on the synthesis rate of dopamine (DOPA) accumulation at the dose of 10 uM/kg in the rat ventral limbic brain region; assay type: functional, Limbic system; outline: as §3
# Rattus norvegicus [24] = test: Effect on the synthesis rate of 5 HTP accumulation at the dose of 10 umol/kg in the rat ventral limbic brain region; assay type: functional, Limbic system; outline: as §3
# Rattus norvegicus [25] = test: Effect on the synthesis rate of 5 HTP accumulation at the dose of 100 umol/kg in the rat ventral limbic brain region; assay type: functional, Limbic system; outline: as §3
Compound,ED50 (Mus musculus [1]),ED50 (Mus musculus [2]),Max decrease (Felis catus [9]),Max decrease (Felis catus [10]),BP (Felis catus [11]),ED50 (Felis catus [12]),TMP.decrease (Mus musculus [19]),also measured
C=CCN[C@@H]1CCc2cccc(O)c2[C@@H]1CC=C,> 107 µmol/kg,1.1 µmol/kg,,,,,,Time (Mus musculus [3]): 2.6 s; Time (Mus musculus [4]): 0.8 s; Time (Mus musculus [5]): 0.5 s; Time (Mus musculus [6]): 0.8 s; Change (Rattus norvegicus [7]): 38%; Change (Rattus norvegicus [8]): -48%
C=CC[C@H]1c2c(cccc2OC)CC[C@H]1NCC1CC1,134 µmol/kg,18 µmol/kg,10,58,65%,0.27 µmol/kg,,
C=CCN[C@@H]1CCc2cccc(OC)c2[C@@H]1CO,> 106 µmol/kg,1.4 µmol/kg,5,48,82%,0.09 µmol/kg,,
C=CCN[C@@H]1CCc2cccc(OC)c2[C@@H]1CC=C,44 µmol/kg,7.9 µmol/kg,18,58,70%,0.54 µmol/kg,9.8 degrees F and 6.6 degrees F,Time (Mus musculus [13]): 4.3 s; Time (Mus musculus [14]): 0.9 s; Time (Mus musculus [15]): 290 s; Time (Mus musculus [16]): 1.4 s; Time (Mus musculus [17]): 130 s; Time (Mus musculus [18]): 45 s; Time (Mus musculus [6]): 1.1 s; Change (Rattus norvegicus [20]): -21%; Change (Rattus norvegicus [21]): -60%
C=CC[C@H]1c2c(cccc2OC)CC[C@H]1NCCC,78 µmol/kg,3.4 µmol/kg,10,57,85%,0.27 µmol/kg,7.6 degrees F and 6 degrees F,Change (Rattus norvegicus [20]): 2.2%; Change (Rattus norvegicus [21]): -50%
CCC[C@H]1c2c(O)cccc2CC[C@H]1N(CCC)CCC,> 92 µmol/kg,9.5 µmol/kg,,,,,6.9 degrees F,
CCCN[C@@H]1CCc2cccc(OC)c2[C@@H]1CCC,> 101 µmol/kg,14 µmol/kg,,,,,6.5 degrees F,
C=CC[C@H]1c2cccc(OC)c2CC[C@H]1NCCC,,,,,,,,Change (Rattus norvegicus [22]): -24%; Change (Rattus norvegicus [23]): 35%; Change (Rattus norvegicus [24]): 17%; Change (Rattus norvegicus [25]): -36%
C=CC[C@H]1c2c(cccc2OC)CC[C@H]1N(CCC)CCC,,> 89 µmol/kg,,,,,,

# — ChEMBL document CHEMBL1126613, “Centrally acting serotonergic agents. Synthesis and structure-activity relationships of C-1- or C-3-substituted derivatives of 8-hydroxy-2-(di-n-propylamino)tetralin” (J Med Chem, 1993)
